Source: PubChem
Rows were chosen to be rich in hits. Some 3.1% of all compounds tested hit in one or more screens of this group.
OX1R antag-1 – antagonists of human orexin 1 receptor (OX1R); Orexin/Hypocretin receptor type 1 (Homo sapiens), O43613; OX1R-expressing cells, FRET antagonist read-out; inhibition, % at 6.6 µM; hit rate 1.8% among 330,000; AID 485270, 2010; in the data active = inhibition mostly above about 38%, no sharp cut-off; inactive = mostly below about 40%;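 note: 0% = agonist challenge alone and 100% = reference antagonist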
Target sequence (O43613 whole entry, looked up): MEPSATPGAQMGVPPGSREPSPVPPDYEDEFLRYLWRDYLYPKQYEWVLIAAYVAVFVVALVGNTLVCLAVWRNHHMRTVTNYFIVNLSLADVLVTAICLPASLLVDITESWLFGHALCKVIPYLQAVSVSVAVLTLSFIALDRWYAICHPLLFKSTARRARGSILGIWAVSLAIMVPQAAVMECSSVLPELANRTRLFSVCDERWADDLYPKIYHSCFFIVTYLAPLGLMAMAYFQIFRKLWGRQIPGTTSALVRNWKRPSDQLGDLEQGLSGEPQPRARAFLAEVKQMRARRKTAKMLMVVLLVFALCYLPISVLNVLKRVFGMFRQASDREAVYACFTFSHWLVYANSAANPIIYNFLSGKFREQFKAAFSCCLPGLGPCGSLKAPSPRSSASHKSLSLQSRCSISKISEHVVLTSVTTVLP
CHO parental Ca – ATP-evoked calcium signal inhibitors, parental CHO, primary screen, counter-screen for OX1R antagonist project, cell-based, fluorescence, Fluo-8 calcium dye | parental CHO-K1, ATP-induced calcium, Fluo-8 fluorescence | inhibition, % at 5.6 µM | hit rate 0.63% among 330,000;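 active = inhibition above that plate's mean sample inhibition plus 3 SD, cut at about 26% in these data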;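 note: 0% = ATP-challenged DMSO wells and 100% = DMSO wells without ATP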
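Assay system: untransfected parental CHO cell line. Also added: ATP agonist challenge. Dosing: one dose, 5.6 µM nominal. Measured by: Fluo-8 fluorescence. Read-out: % inhibition. Benchmarks: ATP wells versus no-ATP DMSO wells. Repeats: no replicates.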
GalR3 antag – GalR3 antagonists in HEK293 cells, primary screen, cell-based, fluorescence readout; hit rate 0.44% among 360,000; inhibition, % at 3 µM; HEK293 GalR3-CNG cAMP membrane potential fluorescence; galR3 body fused to GalR1 C-terminus;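 active = inhibition above the screen-wide average plus 3 SD, cut at about 13% in these data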;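 note: forskolin and galanin both at EC90 stimulate the cells; cAMP rise reported by CNG channel membrane potential dye signal; 0% = forskolin plus galanin with DMSO and 100% = forskolin alone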
Target sequence (O60755 1-299 limits assumed): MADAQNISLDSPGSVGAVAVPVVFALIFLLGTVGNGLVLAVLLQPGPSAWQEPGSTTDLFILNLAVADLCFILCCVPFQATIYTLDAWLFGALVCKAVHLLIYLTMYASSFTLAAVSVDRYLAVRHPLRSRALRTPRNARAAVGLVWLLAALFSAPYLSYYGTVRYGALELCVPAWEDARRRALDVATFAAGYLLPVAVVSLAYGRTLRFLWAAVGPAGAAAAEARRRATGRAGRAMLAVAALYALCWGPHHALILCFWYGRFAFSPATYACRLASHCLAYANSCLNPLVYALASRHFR
OX1R antag-2 – OX1R (HCRTR1) antagonists, primary screen, fluorescence, CHO/OX1R cells, Fluo-8 calcium, orexin A; Orexin/Hypocretin receptor type 1 (Homo sapiens), O43613; Fluo-8 calcium fluorescence; inhibition, % at 5 µM; hit rate 0.43% among 330,000;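 active = inhibition above its plate's threshold, mean inhibition of all tested compounds on the plate plus 3 SD, cut at about 37% in these data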;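 note: 0% = orexin A challenge wells and 100% = SB-334867-A antagonist wells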
GPR7 antagonist – GPR7 receptor antagonists, primary screen, cell-based, fluorescence, single concentration; Neuropeptides B/W receptor type 1 (Homo sapiens), P48145; GPR7-expressing cells, fluorescence antagonist assay; inhibition, % at 4.4 µM; hit rate 1.1% among 290,000; in the data active = inhibition above about 16%, passing the limit was not always enough;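 note: cells stimulated with the agonist NPW; 0% = agonist with vehicle and 100% = vehicle without agonist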
GalR3 antag conf – GalR3 antagonist hit confirmation, cell-based, fluorescence, triplicate; shares compounds with GalR3 antag; hit rate 59% among 1,600; inhibition, % at 3 µM; AID 652245, 2013; HEK293 GalR3 CNG cAMP biosensor, membrane potential fluorescence; galR3 fused to GalR1 carboxy tail; challenged with forskolin and galanin at EC90;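 active = inhibition above the primary screen's cutoff, the mean inhibition of all screened compounds plus 3 SD, cut at about 13% in these data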;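 note: 0% = forskolin plus galanin and 100% = forskolin alone with DMSO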
CNG parental – nonspecific cAMP agonists in parental HEK-CNG cells, counter-screen for GalR3 antagonist project, cell-based, fluorescence, high throughput. HEK293-CNG parental cells, cAMP membrane potential fluorescence; normalised: DMSO wells 0%, forskolin wells 100%. hit rate 10% among 1,600. shares compounds with GalR3 antag. activation, % at 3 µM; in the data active = activation above about 1.3%
The depositor's hits bear a star; . = no result shown.

SMILES	OX1R antag-1	CHO parental Ca	GalR3 antag	OX1R antag-2	GPR7 antagonist	GalR3 antag conf	CNG parental
O=C(c1[nH]c(C(F)(F)F)nc1-c1ccccc1)N1CCC(Cc2ccccc2)CC1	.	.	-0.3	.	.	.	.
Nc1[nH]c(C(=O)c2ccccc2)c(-c2ccc(F)cc2)c1C(=O)c1c[nH]c2ccccc12	.	.	-1.9	.	.	.	.
CCCCCNC(=O)C1C(=O)Nc2ccccc2C(=O)N1c1ccc(OC)cc1 (stereo not drawn)	.	.	-9.9	.	.	.	.
CCn1c(CC(=O)Nc2ccccc2F)nnc1SCC(=O)NC1=NCCS1	.	.	-7.6	.	.	.	.
N#Cc1cccnc1N1CCN(C(=O)c2cccc3c2C(=O)c2ccc(Cl)cc2S3(=O)=O)CC1	33.6*	-24.3	23.3*	-18.8	.	29.8*	0.2
CC(C)OCCCNC(=O)C1CCC(CNS(=O)(=O)c2ccccc2)CC1 (stereo not drawn)	10.9	-8.1	25.6*	-11.8	19.9	4.5	-0.3
O=C(Nc1ccccc1)/C(=C/c1ccc(O)cc1)NC(=O)c1ccco1	17.4	-0.4	15.1*	4.1	7.5	-1.4	0.2
COC(=O)[C@]12C[C@H](CC(=O)N3CCCCC3)C(=O)N(CCC3=CCCCC3)C1=C[C@H](C(C)(C)C)O[C@@H]2C	.	.	-8.3	.	.	.	.
COc1cc(CCCN2C(N)=NC[C@@H]2c2ccccc2)cc(OC)c1OC	18.5	-8.4	.	-8.8	.	4.2	0.1
CCC(=O)Nc1ccc(F)c(Cl)c1	5.2	-5.0	.	-5.8	-7.5	-2.6	0.1
CCNC(=S)N1CCN(CCN2C(=O)c3cccc4cccc(c34)C2=O)CC1	43.3	-29.9	2.4	-24.2	0.4	.	.
COc1ccc(OC)c(CN(CC(F)(F)F)S(=O)(=O)c2ccccc2Br)c1	.	.	-6.5	.	.	.	.
CN(C)S(=O)(=O)c1cccc(C(=O)Nc2ccccc2[N+](=O)[O-])c1	26.3	-11.5	15.3*	-18.5	-5.0	2.3	-0.1
NS(=O)(=O)c1ccc(CCNC(=O)CN2CCC(Cc3ccccc3)CC2)cc1	-2.8	1.8	14.7*	-11.3	-6.4	6.5	0.2
O=C(O)c1ccc(O)c(O)c1	2.2	-8.8	13.5*	-7.5	-0.9	4.3	0.1
CCOCCCNC(=O)C1CCC(CNS(=O)(=O)c2ccc(OC)cc2)CC1 (stereo not drawn)	3.0	-5.2	13.6*	5.7	-11.2	41.5*	1.9*
COc1ccc(CCC(=O)OCC(=O)Nc2sccc2C(N)=O)cc1OC	36.3*	46.7*	98.8*	46.2*	.	91.8*	-0.1
CCCc1cc(-c2[nH]ncc2-c2ccc(C(=O)OCC)o2)c(O)cc1O	2.5	10.4	31.3*	25.9	9.4	16.9*	-0.8
CCCCCCn1c(NCC)nc2c1c(=O)n(C)c(=O)n2C	53.5	13.8	31.6*	21.6	6.0	76.6*	0.5
CSc1cccc(NC(=O)c2ccc(CN3CCc4ccccc4C3)cc2)c1	-4.9	-13.2	47.1*	-32.2	18.6	104.5*	-0.1
COc1ccc(C(=O)c2coc(-c3ccccc3C(=O)O)c2C(=O)O)cc1	3.2	1.7	13.6*	-0.6	-4.0	-2.8	0.5
O=C(N/N=C/c1cc(Cl)ccc1O)C(=O)Nc1ccccc1OC(F)(F)C(F)F	69.1*	-15.3	22.3*	-3.3	-17.0	66.1*	-1.3
O=C(CN1C(=O)CCC1=O)Nc1cccc2c1C(=O)NC2=O	5.9	-0.9	20.6*	11.6	-16.8	15.1*	0.0
OC(c1ccccc1)(c1nc(-c2cccc(F)c2)cs1)C(F)(F)F (stereo not drawn)	.	.	-7.7	.	.	.	.
CCN(CC(=O)NCCCN1CCOCC1)S(=O)(=O)c1ccc(F)cc1	8.0	4.3	19.1*	11.7	-4.5	3.0	0.0
SMILES	OX1R antag-1	CHO parental Ca	GalR3 antag	OX1R antag-2	GPR7 antagonist	GalR3 antag conf	CNG parental
COc1ccc(OC)c(C(C[N+](=O)[O-])c2c(C)cc3ccccn23)c1 (stereo not drawn)	34.1	-17.3	-10.1	-21.5	4.7	.	.
O=C(CNCC1CCCCC1)Nc1ccc(N2CCCCC2)cc1	7.5	-8.5	.	-24.0	2.7	.	.
CCCCCCC[C@@H](C/C=C/CCC(=O)O)OC	9.6	-3.4	0.9	-10.6	.	.	.
CC(=O)C1=C(O)C2(C)c3c(O)c(C)c(O)c(C(C)=O)c3OC2CC1=O (stereo not drawn)	.	.	3.1	.	.	.	.
NC(=O)c1ccccc1NC(=O)c1ccccc1Cl	4.7	-9.5	-4.9	-16.1	-3.3	.	.
CC(=O)Nc1cc(-c2ccncc2)cn2c(-c3ccccc3)cnc12	.	.	-5.5	.	.	.	.
Cc1cc(C)cc(OCC(O)CN2CCC(CN3C(=O)c4cccc5cccc(c45)C3=O)CC2)c1 (stereo not drawn)	18.1	17.2	28.5*	0.9	.	20.5*	8.2*
CCN1C(=O)/C(=C2/Sc3ccccc3N2CC)S/C1=N\c1ncn[nH]1	65.0	-10.6	17.8*	-15.0	-12.7	10.6	-0.4
CCc1nc(SCC(=O)Nc2nc3c(s2)CCCC3)c2ccccc2n1	15.6	-25.1	-0.2	-33.8	0.1	.	.
CC(C=NN=C1C(=O)Nc2ccccc21)=Cc1ccccc1	.	.	-6.8	.	.	.	.
CCCCS(=O)(=O)NCC1CCN(C(=O)C(=O)c2cc3ccccc3o2)CC1	.	.	-3.2	.	.	.	.
CC(C)NC(=O)C1(C)CN(S(C)(=O)=O)CC(=O)N1CCCN1CCOCC1 (stereo not drawn)	.	.	-8.3	.	.	.	.
CCCCNC(=O)C1(C)CCN1C(=O)c1cc(-c2cccs2)oc1C (stereo not drawn)	.	.	-4.6	.	.	.	.
N#C/C(=N\Nc1cc(Cl)cc(Cl)c1)c1nnc2n1CCCCC2	17.7	-7.5	15.2*	-37.2	-1.9	0.4	1.7*
O=C(Nc1ccncc1)c1cccc(S(=O)(=O)N2CCc3ccccc32)c1	48.4*	58.9*	75.5*	48.2*	.	46.2*	-0.5
CCC(=O)/C=C1/Sc2ccccc2N1CC	35.4	-17.7	-5.2	-26.2	-9.2	.	.
CC(=O)Nc1cccc(-c2ccnc3c2CC(C)(C(=O)NCCC(F)(F)F)O3)c1 (stereo not drawn)	.	.	-5.1	.	.	.	.
CSCCC(NC(=O)c1ccc([N+](=O)[O-])cc1Cl)C(=O)OCC(=O)C12CC3CC(CC(C3)C1)C2 (stereo not drawn)	7.9	-8.3	-3.1	-14.2	9.8	.	.
